Tests used:
[1] = biological target: Secreted aspartic protease 2 (Candida albicans) (UniProt P0CS83); experiment: Inhibition of Candida albicans SAP2 at 10 uM by spectrophotometry
Outline: (§1)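 Sample was mixed with 1% (w/v) BSA substrate in 50 mM sodium citrate, pH 3.2, plus SAP2 protease (1 μg/mL stock solution) and incubated 30 min at 37 °C. The reaction was stopped with 10% TCA, kept 30 min on ice, and centrifuged; supernatant A280 was read. Percent inhibition was taken from ΔOD, with control proteinase minus proteinase plus pepstatin A set as 100%.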

[2] = biological target: Secreted aspartic protease 2 (Candida albicans) (UniProt P0CS83); experiment: Inhibition of Candida albicans SAP2 at 10 uM by spectrophotometry relative to pepstatin A; outline: as §1
[3] = biological target: Secreted aspartic protease 2 (Candida albicans) (UniProt P0CS83); experiment: Inhibition of Candida albicans SAP2 at 20 uM by spectrophotometry relative to pepstatin A; outline: as §1
Candida albicans [4] = experiment: Antifungal activity against pharmacoresistant Candida albicans AIDS68 infected in Wistar rat estrogen-dependent fungal vaginitis model assessed as fungal burden at 10 ug administered intravaginally 48 hrs after fungal infection measured on day 7 after infection; type: functional, Vagina
Outline: (§2)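 Oophorectomized female Wistar rats (80-100 g) got 0.5 mg estradiol benzoate s.c. Six days later they were inoculated intravaginally with >10⁷ YPD-grown yeast cells (28 °C, washed, hemocytometer-counted) in 0.1 mL saline. Treatment was given intravaginally at 1, 24 and 48 h post-challenge. Burden was counted by culturing 100 μL vaginal fluid on Sabouraud-chloramphenicol (50 μg/mL) agar, as CFU/mL ×1000, through day 28.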

Candida albicans [5] = experiment: Antifungal activity against Candida albicans SA40 infected in Wistar rat estrogen-dependent fungal vaginitis model assessed as fungal burden at 10 ug administered intravaginally 1 hr after fungal infection measured on day 1 after infection; type: functional, Vagina; outline: as §2
Candida albicans [6] = experiment: Antifungal activity against Candida albicans SA40 infected in Wistar rat estrogen-dependent fungal vaginitis model assessed as fungal burden at 10 ug administered intravaginally 48 hrs after fungal infection measured on day 28 after infection; type: functional, Vagina; outline: as §2
Candida albicans [7] = experiment: Antifungal activity against Candida albicans SA40 infected in Wistar rat estrogen-dependent fungal vaginitis model assessed as fungal burden at 10 ug administered intravaginally 24 hrs after fungal infection measured on day 2 after infection; type: functional, Vagina; outline: as §2
Candida albicans [8] = experiment: Antifungal activity against Candida albicans SA40 infected in Wistar rat estrogen-dependent fungal vaginitis model assessed as fungal burden at 10 ug administered intravaginally 48 hrs after fungal infection measured on day 14 after infection; type: functional, Vagina; outline: as §2
Candida albicans [9] = experiment: Antifungal activity against pharmacoresistant Candida albicans AIDS68 infected in Wistar rat estrogen-dependent fungal vaginitis model assessed as fungal burden at 10 ug administered intravaginally 24 hrs after fungal infection measured on day 2 after infection; type: functional, Vagina; outline: as §2
Candida albicans [10] = experiment: Antifungal activity against Candida albicans SA40 infected in Wistar rat estrogen-dependent fungal vaginitis model assessed as fungal burden at 10 ug administered intravaginally 48 hrs after fungal infection measured on day 5 after infection; type: functional, Vagina; outline: as §2
Candida albicans [11] = experiment: Antifungal activity against pharmacoresistant Candida albicans AIDS68 infected in Wistar rat estrogen-dependent fungal vaginitis model assessed as fungal burden at 10 ug administered intravaginally 48 hrs after fungal infection measured on day 21 after infection; type: functional, Vagina; outline: as §2
Candida albicans [12] = experiment: Antifungal activity against pharmacoresistant Candida albicans AIDS68 infected in Wistar rat estrogen-dependent fungal vaginitis model assessed as fungal burden at 10 ug administered intravaginally 1 hr after fungal infection measured on day 1 after infection; type: functional, Vagina; outline: as §2
Candida albicans [13] = experiment: Antifungal activity against Candida albicans SA40 infected in Wistar rat estrogen-dependent fungal vaginitis model assessed as fungal burden at 10 ug administered intravaginally 1 hr after fungal infection measured within 1 day of infection; type: functional, Vagina; outline: as §2
Candida albicans [14] = experiment: Antifungal activity against Candida albicans SA40 infected in Wistar rat estrogen-dependent fungal vaginitis model assessed as fungal burden at 10 ug administered intravaginally 48 hrs after fungal infection measured on day 7 after infection; type: functional, Vagina; outline: as §2
Candida albicans [15] = experiment: Antifungal activity against pharmacoresistant Candida albicans AIDS68 infected in Wistar rat estrogen-dependent fungal vaginitis model assessed as fungal burden at 10 ug administered intravaginally 48 hrs after fungal infection measured on day 5 after infection; type: functional, Vagina; outline: as §2
Candida albicans [16] = experiment: Antifungal activity against pharmacoresistant Candida albicans AIDS68 infected in Wistar rat estrogen-dependent fungal vaginitis model assessed as fungal burden at 10 ug administered intravaginally 48 hrs after fungal infection measured on day 14 after infection; type: functional, Vagina; outline: as §2
Candida albicans [17] = experiment: Antifungal activity against Candida albicans SA40 infected in Wistar rat estrogen-dependent fungal vaginitis model assessed as fungal burden at 10 ug administered intravaginally 48 hrs after fungal infection measured on day 21 after infection; type: functional, Vagina; outline: as §2

Sequence of Secreted aspartic protease 2 (Candida albicans) (P0CS83 57-398 limits assumed): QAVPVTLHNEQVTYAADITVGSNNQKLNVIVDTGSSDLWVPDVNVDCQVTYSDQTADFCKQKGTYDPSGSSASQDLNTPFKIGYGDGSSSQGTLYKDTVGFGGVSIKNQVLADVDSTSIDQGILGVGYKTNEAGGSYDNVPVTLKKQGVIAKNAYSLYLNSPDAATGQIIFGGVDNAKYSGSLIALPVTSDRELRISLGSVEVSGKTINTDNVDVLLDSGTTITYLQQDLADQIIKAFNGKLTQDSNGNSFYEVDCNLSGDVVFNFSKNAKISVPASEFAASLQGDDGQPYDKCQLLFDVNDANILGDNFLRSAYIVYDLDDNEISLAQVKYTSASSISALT

inhibition [1] [%]	inhibition [2] [%]	inhibition [3] [%]	Structure (SMILES)	other results
31	92	62	O=C([C@@H]1O[C@H]2CN(Cc3ccccc3)C(=O)[C@@H]1O2)N1CCOCC1	–
–	–	58	O=C([C@@H]1O[C@H]2CN(Cc3ccccc3)C(=O)[C@@H]1O2)N1CCSCC1	–
–	–	30	O=C(N[C@H](CO)Cc1ccccc1)[C@@H]1O[C@H]2CN(Cc3ccccc3)C(=O)[C@@H]1O2	–
31	92	58	O=C([C@@H]1O[C@H]2CN(Cc3ccccc3)C(=O)[C@@H]1O2)N1CCN(CCO)CC1	–
10	19	74	CCOC(=O)N1CCN(C(=O)[C@@H]2O[C@H]3CN(Cc4ccccc4)C(=O)[C@@H]2O3)CC1	–
–	–	48	O=C1[C@@H]2O[C@H](CN1Cc1ccccc1)O[C@H]2C(=O)N1CCC[C@H]1CO	–
–	–	34	O=C1[C@@H]2O[C@H](CN1Cc1ccccc1)O[C@H]2C(=O)N1CCC[C@@H]1CO	–
–	–	–	CC(C)CC(=O)N[C@H](C(=O)N[C@H](C(=O)N[C@@H](CC(C)C)[C@@H](O)CC(=O)N[C@@H](C)C(=O)N[C@@H](CC(C)C)[C@@H](O)CC(=O)O)C(C)C)C(C)C [PEPSTATIN]	Activity (Candida albicans [4]): 30 ×10³ CFU/ml; Activity (Candida albicans [5]): 56.8 ×10³ CFU/ml; Activity (Candida albicans [6]): 0 ×10³ CFU/ml; Activity (Candida albicans [7]): 51 ×10³ CFU/ml; Activity (Candida albicans [8]): 9.4 ×10³ CFU/ml; Activity (Candida albicans [9]): 52 ×10³ CFU/ml; Activity (Candida albicans [10]): 32.4 ×10³ CFU/ml; Activity (Candida albicans [11]): 3.8 ×10³ CFU/ml; Activity (Candida albicans [12]): 58.4 ×10³ CFU/ml; Activity (Candida albicans [13]): >100 ×10³ CFU/ml; Activity (Candida albicans [14]): 28 ×10³ CFU/ml; Activity (Candida albicans [15]): 37.2 ×10³ CFU/ml; Activity (Candida albicans [16]): 19.8 ×10³ CFU/ml; Activity (Candida albicans [17]): 5 ×10³ CFU/ml
–	–	33	CC(C)C[C@@H](CO)NC(=O)[C@H]1OC2CN(Cc3ccccc3)C(=O)C1O2 (single isomer, unassigned)	–
–	–	35	C[C@@H](CO)NC(=O)[C@@H]1O[C@H]2CN(Cc3ccccc3)C(=O)[C@@H]1O2	–
10	19	63	O=C([C@@H]1O[C@H]2CN(Cc3ccccc3)C(=O)[C@@H]1O2)N1CCCNCC1	–
–	–	63	NCCNC(=O)[C@@H]1O[C@H]2CN(Cc3ccccc3)C(=O)[C@@H]1O2	–

Reference: ChEMBL document CHEMBL1157639, “Identification of inhibitors of drug-resistant Candida albicans strains from a library of bicyclic peptidomimetic compounds” (2010)
